Test results as given in publication PMC7312786 (Biochemistry, 2018).

Assays:
[1] = molecular target: T1, hpol η (Homo sapiens, UniProt Q9Y253); assay: HPG labeling / MS protein footprinting of hpol η; format: binding; details: 20 and 100 μM PNR-7-02
T1 sequence (Q9Y253 1-437): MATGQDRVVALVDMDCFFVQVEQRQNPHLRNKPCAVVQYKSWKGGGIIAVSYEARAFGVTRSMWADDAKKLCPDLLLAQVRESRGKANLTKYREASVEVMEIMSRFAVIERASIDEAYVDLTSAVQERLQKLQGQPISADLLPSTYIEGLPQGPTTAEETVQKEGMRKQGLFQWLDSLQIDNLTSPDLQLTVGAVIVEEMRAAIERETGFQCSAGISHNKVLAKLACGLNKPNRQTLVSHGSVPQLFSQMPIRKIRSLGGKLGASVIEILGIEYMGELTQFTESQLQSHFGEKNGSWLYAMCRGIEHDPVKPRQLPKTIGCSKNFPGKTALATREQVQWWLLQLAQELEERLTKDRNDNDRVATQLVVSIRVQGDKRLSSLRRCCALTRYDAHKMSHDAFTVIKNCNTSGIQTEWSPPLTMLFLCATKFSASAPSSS
How it was run: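 Protein footprinting: hpol η (10 μM) preincubated 10 min at 37 °C with 20 μM (1:2) or 100 μM (1:10) test compound in 50 mM HEPES pH 7.8, 10 mM MgCl₂, 10% DMSO. Then 500 μM HPG for 60 min at 37 °C in the dark; quenched with 200 mM arginine. SDS-PAGE, then MS. Modified arginine taken as fraction of total per residue, normalized to the HPG-alone sample.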

[2] = molecular target: T2, hpol λ (Homo sapiens, UniProt Q9UGP5); assay: Fluorescence-based pol activity assay, hpol λ; format: biochemical
T2 sequence (Q9UGP5 251-575 limits assumed): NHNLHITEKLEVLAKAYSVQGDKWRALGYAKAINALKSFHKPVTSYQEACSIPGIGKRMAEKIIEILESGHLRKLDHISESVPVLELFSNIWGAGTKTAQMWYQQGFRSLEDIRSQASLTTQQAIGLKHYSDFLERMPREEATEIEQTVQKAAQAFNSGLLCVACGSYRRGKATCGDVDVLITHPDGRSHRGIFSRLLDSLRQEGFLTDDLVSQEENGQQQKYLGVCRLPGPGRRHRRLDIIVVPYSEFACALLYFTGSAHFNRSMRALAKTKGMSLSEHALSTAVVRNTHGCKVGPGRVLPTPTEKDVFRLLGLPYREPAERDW

[3] = tested on: hpol η-deficient HAP-1 cells; assay: Cell viability; format: cell-based, human
How it was run: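 HAP-1 parental or CRISPR hpol η-null cells in IMDM with 10% FBS and 1% antibiotic/antimycotic, passage 8–10, seeded 5000 cells/well. Next day: CDDP 0–100 μM alone or with 0.1 or 1 μM test compound, 48 h. Cells washed twice in DPBS, then 2 μM Calcein-AM for 30 min at 25 °C; fluorescence ex 490/em 520 nm. Viability as % of untreated. […] Combination index by Chou–Talalay.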

[4] = tested on: γH2AX in hpol η-proficient HAP-1 cells; assay: γH2AX immunoblotting, hpol η-proficient HAP-1 cells; format: cell-based, human; details: PNR-7-02 alone
How it was run: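 HAP-1 cells treated with DMSO or 0.5 μM CDDP combined with 0.1 or 1 μM test compound. Pellets lysed at 4 °C in HEPES pH 7.5/Triton X-100 buffer with phosphatase and protease inhibitors. 30–40 μg protein run on 4–20% SDS-PAGE, transferred to nitrocellulose. Probed with anti-γH2AX (S139) 1:1500 and HRP anti-rabbit 1:4000; β-actin loading control; chemiluminescence. Bands normalized to β-actin, relative to DMSO; three biological replicates; t test.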

[5] = molecular target: T3, hpol ι (Homo sapiens, UniProt Q9UNA4); assay: Gel-based pol extension assay, hpol ι; format: biochemical; details: relative to hpol η / hRev1
T3 sequence (Q9UNA4 1-446): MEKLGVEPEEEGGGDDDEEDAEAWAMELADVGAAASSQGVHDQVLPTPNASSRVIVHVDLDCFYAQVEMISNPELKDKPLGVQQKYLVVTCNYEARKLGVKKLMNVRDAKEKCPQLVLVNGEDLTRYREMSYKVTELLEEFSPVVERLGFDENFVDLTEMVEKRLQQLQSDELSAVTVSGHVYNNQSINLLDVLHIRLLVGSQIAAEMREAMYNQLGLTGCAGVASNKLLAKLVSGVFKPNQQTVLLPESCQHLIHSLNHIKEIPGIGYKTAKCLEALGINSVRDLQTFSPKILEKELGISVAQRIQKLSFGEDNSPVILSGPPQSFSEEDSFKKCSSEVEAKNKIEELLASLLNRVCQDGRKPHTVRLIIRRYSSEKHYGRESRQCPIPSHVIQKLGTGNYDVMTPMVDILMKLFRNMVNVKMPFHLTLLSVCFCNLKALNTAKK
How it was run: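 Gel extension assay with hpol ι core (residues 1–446) or hpol κ core (residues 19–526). Enzyme 2 nM preincubated 5 min with increasing test compound in 50 mM HEPES pH 7.5, 50 mM NaCl, 1 mM DTT, 0.1 mg/mL BSA, 10% glycerol. Started at 37 °C with 200 nM FAM-labeled 13/18-mer primer–template, 10 μM each dNTP, 5 mM MgCl₂. Quench: 20 mM EDTA/95% formamide, 95 °C. Triplicate; IC50 mean ± SD.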

O=C1NC(=S)NC(=O)C1=Cc1cn(Cc2ccc3ccccc3c2)c2ccc(Cl)cc12 [PNR-7-02, 5-((5-chloro-1-(naphthalen-2-ylmethyl)-1H-indol-3-yl)methylene)-2-thioxodihydropyrimidine-4,6-(1H,5H)-dione]
HPG modification of Arg351 of hpol η [1]: completely abrogated
Effect on catalysis by hpol λ ([2]; 20 μM PNR-7-02): strongly inhibited
Pol activity relative to DMSO control, hpol λ ([2]; 20 μM PNR-7-02, mean (±SD)): 5.9 (±2.1) %
IC50 ([2]; read-out: IC50, hpol λ, best-fit value and 95% confidence interval, three replicates): 8 µM
Effect of adding PNR-7-02 on toxicity of CDDP ([3]; hpol η-deficient cells): does not have a notable effect
Combination index with CDDP ([3]; hpol η-deficient cells, 0.1 μM PNR-7-02): 1.02
Combination index with CDDP ([3]; hpol η-deficient cells, 1 μM PNR-7-02): 0.90
EC50 ([3]; read-out: EC50, cell viability, PNR-7-02 alone, hpol η-deficient HAP-1, 48 h): 5.6 µM
μH2AX formation [4]: did not change
Increase in IC50 against hpol η (so in the source); first of 'hpols η and κ') [5]: ~3 fold
